Bioassay records: PubChem, several laboratories
An excerpt weighted towards active compounds, which were near 1.9% of everything screened.
NR2E3 ag-1: inhibitors of NR2E3-RetCOR corepressor binding, primary screen, NR2E3 agonist project, biochemical, TR-FRET, GST-NR2E3, biotin-RetCOR | 1536-well | actives 0.12% (n = 320,000) | inhibition of corepressor binding, % at 4.78 µM;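 active means percent inhibition above the cutoff of mean plus 3 SD of all tested compounds, set per screening campaign, cut at about 20% in these data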;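 further: 0% = DMSO wells and 100% = biotin wells as full block of FRET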
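Material: NR2E3–RetCOR corepressor complex | Quantity: 1.35 nM GST-tagged NR2E3 final | Schedule: 5 h at 4 °C | Replication: Singlicate compound wells | Reagent: RetCOR corepressor, biotinylated, 7 nM | Controls: Biotin wells as high control, 0.6% DMSO wells as low control | Signal: TR-FRET, Eu(K)-anti-GST donor, streptavidin-D2 acceptor, ex 340, em 617/671 nm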
NR2E3 ag-2: NR2E3 agonists in two-hybrid cells, primary screen, cell-based, luminescence, CHO-S, Gal4-NCOR/VP16-NR2E3 | Photoreceptor-specific nuclear receptor (Homo sapiens), Q9Y5X4 | luciferase | inhibition of corepressor binding, % at 3.98 µM | actives 0.35% (n = 360,000) | AID 602229, 2012;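 active means inhibition above the mean of all tested compounds plus 3 SD, cut at about 70% in these data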;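 further: 0% = DMSO with NR2E3 transfected cells and 100% = cells lacking NR2E3 construct; higher means lower luciferase signal from less NR2E3 corepressor binding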
MT1-MMP act inh: blockers of MT1-MMP proenzyme processing, primary screen, HT1080 RFP-PRO-GFP cells, GFP/RFP fluorescence; GFP/RFP ratio change, % at 20 µM; actives 0.061% (n = 360,000); GFP/RFP ratio fluorescence, overnight; percent of plate control window, DMSO zero;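 active means GFP/RFP ratio change of at least 30% with cell ATP level not reduced by more than half and red fluorescence within 50% of control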
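Read-out: GFP/RFP fluorescence ratio; Test system: RFP-PRO-GFP reporter HT1080 cells; Compound dosing: single-point 20 µM compound, 1% DMSO; Times: overnight compound exposure at 37 °C.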
SKN-1 block: suppressors of acrylamide-induced Pgst-4::GFP reporter in worms, primary screen, SKN-1 inhibitor project, whole organism, uHTS, GFP/RFP fluorescence ratio, strain VP596; C. elegans VP596 Pgst-4::GFP/RFP ratio, 24 h; inhibition, % at 21.8 µM; actives 0.49% (n = 360,000); AID 624304, 2012;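 active means interference check ratio from 0.5 to 1.5 plus GFP to RFP signal ratio inhibition reaching or exceeding a fixed threshold, cut at about 30% in these data, passing the limit was not always enough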
NR1D1 modulator: modulators of Rev-erb alpha DNA binding, primary screen, biochemical, FITC-DNA, fluorescence polarization, uHTS | Nuclear receptor subfamily 1 group D member 1 (Homo sapiens), P20393 | Rev-erbα–FITC-DNA binding, 90 min | activity, % at 10 µM | actives 0.79% (n = 370,000) | AID 1259318, 2017;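 active means activity above about 14%, limit read from the data; passing the limit was not always enough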;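 further: 0% = DMSO wells with 35 nM protein and 100% = DMSO wells with 750 nM protein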
Target sequence (P20393 whole entry, looked up): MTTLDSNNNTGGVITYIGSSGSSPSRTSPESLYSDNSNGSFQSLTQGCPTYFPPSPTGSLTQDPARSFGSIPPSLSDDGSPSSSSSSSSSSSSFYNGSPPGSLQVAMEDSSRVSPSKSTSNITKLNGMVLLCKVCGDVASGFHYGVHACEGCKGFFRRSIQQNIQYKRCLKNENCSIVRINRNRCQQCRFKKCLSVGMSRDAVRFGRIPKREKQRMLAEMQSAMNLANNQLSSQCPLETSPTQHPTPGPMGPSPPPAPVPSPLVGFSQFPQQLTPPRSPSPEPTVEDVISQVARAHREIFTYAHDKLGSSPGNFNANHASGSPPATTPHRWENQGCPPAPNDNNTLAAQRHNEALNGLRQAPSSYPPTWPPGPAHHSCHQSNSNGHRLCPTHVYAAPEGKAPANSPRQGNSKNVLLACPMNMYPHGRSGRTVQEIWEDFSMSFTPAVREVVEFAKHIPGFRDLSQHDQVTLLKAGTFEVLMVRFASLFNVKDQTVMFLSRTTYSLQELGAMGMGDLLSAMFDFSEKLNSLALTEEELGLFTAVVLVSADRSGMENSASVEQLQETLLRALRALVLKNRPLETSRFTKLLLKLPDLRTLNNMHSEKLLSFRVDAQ
PG9 binder: binders of HIV-1 gp120 antibody PG9, primary screen, biochemical, TR-FRET; HIV-1 gp120 / PG9 antibody interaction; TR-FRET gp120-PG9 antibody binding; inhibition, % at 6.7 µM; actives 0.43% (n = 360,000); AID 624416, 2012; in the data active means inhibition above about 8.5%
NR2E3 ag confirm: NR2E3 agonist confirmation in cells, cell-based, luminescence, CHO-S two-hybrid | shares compounds with NR2E3 ag-2 | CHO-S mammalian two-hybrid NR2E3-NCOR, luciferase luminescence | inhibition, % at 3.98 µM | actives 51% (n = 2,300) | AID 624378, 2012;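 active means average inhibition above a cutoff equal to the mean inhibition of all tested compounds plus one SD, cut at about 70% in these data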;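 further: 0% = DMSO in NR2E3 cells and 100% = DMSO in cells lacking NR2E3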
VP16 counter: GAL4-VP16 reporter modulators, confirmation, counter-screen for NR2E3 agonist project, cell-based, luminescence, CHO-S, high throughput | shares compounds with NR2E3 ag-2 | CHO-S GAL4-VP16 luciferase reporter | inhibition, % at 3.98 µM | actives 29% (n = 2,300);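 active means mean inhibition above a cutoff equal to the average over all tested compounds plus one standard deviation, cut at about 70% in these data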;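 further: luciferase from a UAS reporter driven by GAL4-VP16 transactivation; 0% = DMSO with VP16-transfected cells and 100% = DMSO with cells lacking VP16; higher means less reporter light so more repression of VP16 activity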
Starred values were filed as active, the others as inactive; . = no result given.

SMILES	NR2E3 ag-1	NR2E3 ag-2	MT1-MMP act inh	SKN-1 block	NR1D1 modulator	PG9 binder	NR2E3 ag confirm	VP16 counter
COC(=O)N(C)C[C@H]1OCc2cn(nn2)CCCC(=O)N([C@H](C)CO)C[C@@H]1C	.	.	.	.	-9	-1	.	.
CCN(CC)S(=O)(=O)c1ccc(C(=O)Nc2ccc(C(F)(F)F)n(C)c2=O)cc1	6	-2	1	12	4	0	.	.
C=C(C)CSc1nnc(-c2cc(-c3ccc(OC)cc3)n[nH]2)n1N	.	.	.	.	1	.	.	.
C=CCN=C1NC(c2cccc(Cl)c2)C(C(=O)OC)=C(C)N1C (stereo not given)	.	.	.	.	4	1	.	.
COc1ccc(CNC(=O)c2cccc3c(-c4cccnc4)coc23)cc1OC	.	97*	-4	-4	1	-1	96*	89*
Cc1ccc(CSC(Nc2ccc(F)cc2)=C(C#N)C#N)cc1	0	99*	-36	-3	7	1	99*	90*
Cc1ccc(C(=O)CCC(=O)N2CCN(c3ccccc3O)CC2)cc1	1	49	0	-12	1	1	36	3
CCCCCCCCN1C(=O)[C@@H](CC(=O)N2CCN(C(=O)OCC)CC2)C[C@@]2(C(=O)OC)C1=C[C@H](C(C)(C)C)O[C@@H]2C	.	.	.	.	1	0	.	.
COc1cccc(N2CCN(C(=O)CCn3nnc4ccccc43)CC2)c1	.	.	.	.	7	.	.	.
O=C(CCc1nc2ccccc2c(=O)[nH]1)OCc1cccc(C(F)(F)F)c1	-2	4	5	10	-5	-1	.	.
COc1cc2c(cc1OC)C(c1ccc3c(c1)OCO3)CC(=O)N2 (stereo not given)	2	-16	1	8	5	.	.	.
CC(=O)c1c(C)[nH]c(C(=O)C(C)Sc2nnc(NC3CC3)s2)c1C (stereo not given)	4	51	-2	-17	-1	2	44	47
O=C(Cc1ccc(F)cc1)N[C@@H]1c2ccccc2CC[C@@H]1O	.	-6	-2	9	-3	0	.	.
Cc1ccc(C)c(S(=O)(=O)N2CCN(C(=O)C3CCN(c4ncnc5sc(C)c(C)c45)CC3)CC2)c1	3	78*	-4	11	-3	0	67	63
O=C(Nc1ccc(Cl)cn1)c1ccc(Oc2ccccc2)cc1	-2	-7	3	-5	6	-2	.	.
COC(=O)C1=C(C)N(C)C(=NCc2ccccc2)NC1c1ccccc1 (stereo not given)	.	.	.	.	0	1	.	.
O=S1(=O)CCSC[C@@H](CN2CCCC2)N1	.	.	.	.	2	-1	.	.
CCOc1ccc(S(=O)(=O)N2CCC(C(=O)N3CCN(c4ccccc4F)CC3)CC2)cc1C	-2	48	7	-34	-4	0	6	44
COc1ccc(C(=O)C(=O)N2CCN(S(=O)(=O)c3cccc4c(N(C)C)cccc34)CC2)cc1OC	.	.	.	.	6	2	.	.
C/C(=N\NC(=S)NCCc1ccccc1)c1ccc(O)cc1O	0	78*	-3	-3	1	-2	-17	8
CN1CCc2c(sc3c2C(=O)NC(c2ccccn2)N3)C1 (stereo not given)	3	10	-4	55	4	-1	.	.
COC(=O)C1=C(C)N(Cc2ccccc2C(F)(F)F)C(=NCc2ccc(OC)cc2)NC1c1cccc(Cl)c1 (stereo not given)	.	.	.	.	-3	0	.	.
CC(C)[C@H](NC(=O)[C@@H](N)Cc1ccccc1)C(=O)N1CCC2CCN(Cc3ccccc3)CC21 (stereo not given in full)	.	.	.	.	6	-1	.	.
O=C(NC(c1ccccc1)c1ccsc1)C1CCN(Cc2ccc(Oc3ccccc3)cc2)CC1 (stereo not given)	.	-15	4	12	-4	0	.	.
Cc1ccc(S(=O)(=O)Nc2ccccc2C(=O)Nc2nc(-c3ccc(F)cc3)cs2)cc1	-3	94*	-29	8	-2	-2	98*	84*
SMILES	NR2E3 ag-1	NR2E3 ag-2	MT1-MMP act inh	SKN-1 block	NR1D1 modulator	PG9 binder	NR2E3 ag confirm	VP16 counter
COc1ccc(NC(=O)COC(=O)C2CCCN2C(=O)OC(C)(C)C)cc1Cl (stereo not given)	.	-6	-4	-7	1	0	.	.
COc1ccc(S(=O)(=O)Nc2ccc3c(c2)n(C)c(=O)n3C)cc1F	-1	74*	9	5	7	0	11	19
CCOc1ccc(C(=O)OCC(=O)NCCCc2ccccc2)cc1	2	-13	5	-10	-2	1	.	.
CC(OC(=O)c1cc(Br)ccc1O)C(=O)Nc1ccc(S(=O)(=O)N2CCCC2)cc1 (stereo not given)	-1	52	-8	-10	-1	1	-23	-4
CC(=O)/C(N=Nc1ccc2c(c1)OCCO2)=C(\C)O	-2	52	2	13	-2	-3	31	12
CC(NNC(=S)N1CCN(c2ccccn2)CC1)c1nccc2ccccc12 (stereo not given)	.	83*	0	-1	-4	-1	5	14
CC1=C(C)/C(=N\OS(=O)(=O)c2ccc(C)cc2)C=CC1=O	-1	71*	6	-3	-2	0	8	4
O=C(O)CSCC(=O)Nc1ccc(C2CCCCC2)cc1	1	72*	-3	1	3	0	61	70
Cc1ccc2cc3cc(C(=O)NCc4ccco4)oc3nc2c1	-1	52	4	-7	3	1	16	10
CCc1cccc(C)c1NC(=S)NCCc1c(C)[nH]c2ccc(C)cc12	1	-11	-6	7	4	-1	.	.
Cc1ccc([C@@H]2CC=C(C(=O)O)[C@H](c3ccc(Br)cc3)N2S(=O)(=O)c2ccc(C)cc2)cc1	.	64	-4	5	-2	0	25	4
CC(=O)/C(N=Nc1ccc2c(c1)OCO2)=C(\C)O	2	-45	6	1	8	1	.	.
COc1ccc(C2CC(c3ccccc3)=NN2S(=O)(=O)c2ccccc2)c(OC)c1 (stereo not given)	-1	-20	-6	5	1	-3	.	.
